High-throughput results from PubChem BioAssay.
HKDC1 inh: HKDC1 (human) hexokinase inhibition; Q2TB90; recombinant HKDC1, G6PDH/diaphorase resazurin coupled fluorescence; 0.16% of 340,000 active; inhibition, % at 20 µM;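 active = inhibition above about 35% when tested at 20 µM, limit read from the data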;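 also: plate controls were DMSO wells with enzyme for no effect and DMSO wells lacking enzyme for full effect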
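Material: recombinant HKDC1 hexokinase; Amount: HKDC1 at 5 µg/mL; Medium: Tris pH 8.0 buffer with MgCl2, Tween-20, BSA, BME; Schedule: 90 min reaction incubation at room temperature, dark; Technique: coupled resazurin fluorescence, excitation 525 nm, emission 613 nm.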
GSTO1 inh: GSTO1 inhibition, counter-screen for RBBP9 inhibitors; AID 1974; 1.1% of 300,000 active; inhibition, % at 5.96 µM; recombinant GSTO1, activity-based probe fluorescence polarization; P78417;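 active = inhibition above the campaign mean inhibition plus 3 SD, cut at about 35% in these data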;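 also: 0% = GSTO1-1 with DMSO and 100% = wells lacking GSTO1-1 enzyme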
SUMO HTRF inh: blocks human SUMOylation mediated by UBC9; HTRF SUMOylation assay, SAE1/SAE2 + UBC9, in vitro; P63279; 0.36% of 290,000 active; inhibition, % at 35 µM; in the data active = inhibition above about 50%, passing the limit was not always enough
DTT redox prof: compounds producing H2O2 with reducing agent – biochemical, NIH compound library profiling, artefact control for MLSCN library redox annotation, primary screen; DTT-dependent redox cycling H2O2, phenol red/HRP absorbance; 100% = 100 µM peroxide control, 0% = buffer; activation, % at 10 µM; 0.03% of 200,000 active; AID 878;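 active = activation of at least 50% relative to the plate's high and low controls in the primary single-dose screen; inactive = activation below 50%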;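 also: compound incubated with DTT at 0.8 mM final as the reducing agent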
Apaf1 inhib: human Apaf-1 inhibition; O14727; reconstituted apoptosome caspase-3 activity, DEVD-Rh110 fluorescence; inhibition, % at 20 µM; 0.71% of 330,000 active; AID 489030; active = inhibition of at least 40% at 20 µM;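 also: plate controls were DMSO wells for no effect and DEVD-CHO caspase inhibitor wells for full effect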
Target sequence (O14727 whole entry, looked up): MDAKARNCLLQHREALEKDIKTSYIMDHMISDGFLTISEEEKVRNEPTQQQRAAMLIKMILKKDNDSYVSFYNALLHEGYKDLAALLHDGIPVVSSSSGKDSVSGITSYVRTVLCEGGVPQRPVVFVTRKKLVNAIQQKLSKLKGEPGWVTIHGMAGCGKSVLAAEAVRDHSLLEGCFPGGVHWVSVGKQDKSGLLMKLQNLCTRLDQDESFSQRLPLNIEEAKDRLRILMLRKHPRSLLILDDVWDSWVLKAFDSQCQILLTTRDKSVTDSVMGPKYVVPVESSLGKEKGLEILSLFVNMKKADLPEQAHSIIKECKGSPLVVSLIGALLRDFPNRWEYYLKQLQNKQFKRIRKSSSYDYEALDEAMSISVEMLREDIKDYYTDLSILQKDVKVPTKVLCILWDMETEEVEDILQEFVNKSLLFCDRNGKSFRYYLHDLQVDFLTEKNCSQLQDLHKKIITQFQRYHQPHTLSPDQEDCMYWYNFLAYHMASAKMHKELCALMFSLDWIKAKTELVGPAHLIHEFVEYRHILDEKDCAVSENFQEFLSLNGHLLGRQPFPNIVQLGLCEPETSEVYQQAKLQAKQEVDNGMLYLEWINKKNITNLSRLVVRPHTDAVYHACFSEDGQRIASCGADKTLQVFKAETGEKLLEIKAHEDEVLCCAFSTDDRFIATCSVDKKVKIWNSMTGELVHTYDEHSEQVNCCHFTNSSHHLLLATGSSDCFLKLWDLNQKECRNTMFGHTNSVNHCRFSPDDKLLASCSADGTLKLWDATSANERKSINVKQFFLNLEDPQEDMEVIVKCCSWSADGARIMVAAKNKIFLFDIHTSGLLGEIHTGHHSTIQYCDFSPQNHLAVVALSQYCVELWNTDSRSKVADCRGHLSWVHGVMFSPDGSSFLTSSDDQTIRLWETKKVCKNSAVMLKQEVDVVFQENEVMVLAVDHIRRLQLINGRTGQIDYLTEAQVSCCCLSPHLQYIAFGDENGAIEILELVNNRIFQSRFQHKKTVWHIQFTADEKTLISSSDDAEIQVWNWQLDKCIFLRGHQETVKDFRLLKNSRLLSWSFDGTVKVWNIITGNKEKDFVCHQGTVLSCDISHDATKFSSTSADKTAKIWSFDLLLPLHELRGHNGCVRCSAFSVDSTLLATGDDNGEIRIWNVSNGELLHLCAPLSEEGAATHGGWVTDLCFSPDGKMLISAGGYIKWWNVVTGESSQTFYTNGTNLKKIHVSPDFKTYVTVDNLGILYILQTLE
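Material: reconstituted apoptosome with Apaf-1, cytochrome c, caspase-9, procaspase-3, dATP. Technique: Rh110 fluorescence intensity. Buffer or medium: pH 7.5 Hepes buffer with CHAPS, BSA, DTT. Times: 30 min plus 50 min, RT.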
DTT redox conf: redox cycling H2O2 generation, confirmed | DTT-dependent redox cycling H2O2, phenol red-HRP absorbance | shares compounds with DTT redox prof | 40% of 60 active | EC50, µM;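 active = EC50 under a set limit for hydrogen peroxide production with the reducing agent DTT present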
* marks the source's active call; other numbers are inactive results; x = no result given. An excerpt weighted towards active compounds, which were near 1.4% of everything screened.

SMILES	HKDC1 inh	GSTO1 inh	SUMO HTRF inh	DTT redox prof	Apaf1 inhib	others
Cc1ccc(CCNC(=O)Cn2ncc3c([nH]c4ccccc43)c2=O)cc1	-3.2	13.2	37.4	x	6.3
CN1CCN(CCCNC(=O)c2ccc(/C=C3\Oc4ccccc4N(Cc4ccccc4F)C3=O)cc2)CC1	-2.8	-11.8	33.8	x	38.0
CCOc1ccc(N2CC(C(=O)N3CCN(c4ccccn4)CC3)CC2=O)cc1 (configuration not stated)	-2.3	-1.9	x	x	-1.0
O=C(CN1CCN(Cc2cccc(F)c2)CC1)Nc1ccccc1F	-3.6	7.4	5.5	x	4.5
CCN(CC)c1nc2c3c(nc4c(c3c1C#N)CC(=O)N4c1ccc(Cl)cc1)NC(C)=N2	13.2	30.2	38.1	0.0	17.0
CN(C)S(=O)(=O)c1cccc(NC(=S)N/N=C/c2ccc(O)c(O)c2O)c1	32.0	x	51.8*	x	x
O=C(COC(=O)c1ccccc1OCc1ccccc1Cl)NC1CC1	-2.5	0.9	-23.4	87.7*	9.8	DTT redox conf=>50
O=S(=O)(NC1=NCCCCC1)c1cc(F)ccc1F	-7.2	x	x	x	-3.2
Cc1cc(C)cc(OCCNC(=O)CCc2ccccc2)c1	-7.6	-0.8	3.5	x	15.7
Cn1c(-c2ccc(C=O)s2)nc2c3ccccc3c3ccccc3c21	20.8	-4.0	97.4*	7.1	11.7
C#CCOCCOCCOCCNc1nc(N2CCN(C(=O)CCCCCCCCCCNC(=O)Cn3cc(CCCCCN)nn3)CC2)nc(N2CCN(C(=O)CCCCCCCCCCNC(=O)[C@@H](CCC(=O)O)n3cc(CCCCCN)nn3)CC2)n1	-8.0	5.8	x	x	58.8*
CC(C)=CC(=O)NCCc1ccccc1	-9.4	-1.1	15.6	-1.2	-8.8
Cc1nn(CC(=O)Nc2ccc(Br)cc2F)c(=O)c2cccn12	-7.1	-1.4	5.3	x	4.4
Cc1csc(NC(=O)C2CCCN(S(=O)(=O)c3ccc(Br)s3)C2)n1 (configuration not stated)	10.5	46.4*	-2.3	0.1	24.1
O=C(NN=C1C2CC3CC(C2)CC1C3)c1ccncc1	-1.8	4.3	19.4	-2.6	2.7
CCn1c(Cc2ccccc2)nnc1SCC(=O)Nc1ccc(OC)cc1	-0.1	3.5	-9.2	1.7	4.7
Cc1cc(C(=O)N/N=C/c2cc(Br)ccc2OC(=O)c2ccc(Br)cc2)n[nH]1	x	3.6	67.1*	0.6	-8.6
COc1cccc(NC(=O)C(OC(=O)c2ccc([N+](=O)[O-])o2)c2ccccc2)c1 (configuration not stated)	-9.5	11.2	-12.4	91.5*	24.5	DTT redox conf=>50
COc1ccc(C2/C=C\CN(C(=O)Nc3ccccc3)CC(=O)N2Cc2ccc(F)cc2)cc1 (configuration not stated)	-4.9	36.4*	-15.6	x	8.0
COC(=O)C1C(O)C(C)C(O)C(C)(O)/C=C\C=C(/C)C(=O)Nc2c(C)c(OC(C)=O)c3c(c2O)C(=O)C(C)=C2OCOC(=C23)/C(C)=C/C(C)(O)C(O)C(C)C1O (configuration not stated)	13.1	58.7*	27.4	x	35.1
CC1CCCC(NC(=O)NC(=O)CCl)C1C (configuration not stated)	8.3	99.1*	15.9	-0.1	-30.2
O=C(COC(=O)c1ccc([N+](=O)[O-])s1)Nc1ncc(C(F)(F)F)cc1Cl	-4.8	25.5	24.9	86.0*	34.1	DTT redox conf=>50
CCOC(=O)C1CCN(c2nc(N)c3c(N)nc(SCC(=O)O)cc3c2C#N)CC1	25.9	x	100.4*	x	x
COc1ccc(-c2ccc(C#N)c(SCC(=O)Nc3sc4c(c3C#N)CCC4)n2)cc1OC	4.4	2.7	52.3*	0.2	14.8
Cc1ccc(S(=O)(=O)/N=C2\C=C(NS(=O)(=O)c3ccccc3)C(=O)c3ccccc32)c(C)c1	27.3	x	x	x	x
SMILES	HKDC1 inh	GSTO1 inh	SUMO HTRF inh	DTT redox prof	Apaf1 inhib	others
Cc1c(C#N)c(NC(=O)CCl)n(Cc2cccs2)c1C	10.4	86.7*	6.9	-2.2	5.9
COc1ccc2nc(/C(C#N)=C\c3ccc(Oc4ccc([N+](=O)[O-])cn4)cc3)[nH]c2c1	-12.9	0.9	19.5	-0.1	-5.5
COC(=O)Nc1ccc(S(=O)(=O)N2CCC(C(=O)NCc3ccc4c(c3)OCO4)CC2)cc1	-3.8	x	x	x	-8.9
CCOc1cccc2cc(-c3nnc(NCc4ccco4)s3)c(=O)oc12	2.1	-2.1	61.1*	-0.4	7.3
CC(=O)[C@@H]1[C@@H](C(=O)c2ccccc2)[C@]2(C(=O)Nc3ccccc32)[C@H]2C=Cc3cc(F)ccc3N12	-1.6	-2.5	9.3	0.2	18.9
Cc1ccc(S(=O)(=O)N2C(=O)CCC2C(N)=O)cc1 (configuration not stated)	4.2	x	8.4	x	-8.7
O=C(c1ccccc1)[C@@H]1[C@@H](C(=O)c2ccc(F)cc2)[C@@]2(C(=O)Nc3ccccc32)[C@H]2c3ccccc3C=CN12	-0.6	-2.7	10.6	-0.1	63.7*
O=C(Nc1cccn(Cc2cccc(F)c2)c1=O)NC1CCCCC1	5.5	-4.7	99.4*	-0.9	6.6
COc1ccccc1C(=O)Nc1sc2c(c1C(=O)NCc1ccco1)CCCC2	2.1	0.0	60.9*	0.5	3.3
C=CCn1c(Cc2ccc(OC)cc2)nnc1SCC(=O)NCCc1ccccc1	-12.4	5.7	-15.5	109.4*	5.2	DTT redox conf=>50
CCOC(=O)c1c2c(n(C)c1COC)C(=O)C(=O)c1ccc(Br)cc1-2	x	56.2*	x	343.3*	96.8*	DTT redox conf=>50
CCN(CC(=O)Nc1ccc(OC)cc1)C(=O)c1ccccc1Sc1ccccc1C#N	-2.8	6.9	x	x	31.7
Cc1cc(C)c(OCCN2CCOCC2)c(Cl)c1	1.5	0.5	6.6	x	-6.6
COc1ccc2nc(/C(C#N)=C\c3ccc(C(=O)O)cc3)[nH]c2c1	16.3	-3.3	52.3*	-1.1	1.6
O=c1ccc(-c2ccc(S(=O)(=O)Nc3cccc([N+](=O)[O-])c3)s2)n[nH]1	4.4	-21.5	3.8	x	3.0
O=[N+]([O-])c1ccc2nc(CCCc3nc4ccc([N+](=O)[O-])cc4[nH]3)[nH]c2c1	-5.2	-5.7	68.6*	-0.2	-0.9
O=C(O)c1ccc2c(c1)C1C=CCC1C(c1ccncc1)N2 (configuration not stated)	-1.6	15.3	47.9	x	12.5
Nc1ccc2c(c1)-c1ccccc1S(=O)(=O)N2	11.2	36.8*	14.4	0.5	25.6
